Laboratory results as given in ChEMBL document CHEMBL2434863, “Synthesis and in vitro/in vivo antibacterial activity of oxazolidinones having thiocarbamate at C-5 on the A-ring and an amide- or urea-substituted [1,2,5]triazepane or [1,2,5]oxadiazepane as the C-ring” (Eur J Med Chem, 2013).

Legend:
Format in all cases: functional
[1] = tested on: Moraxella catarrhalis; test: Antibacterial activity against Moraxella catarrhalis SR26840 clinical isolate assessed as growth inhibition by broth microdilution method
[2] = tested on: Enterococcus faecalis; test: Antibacterial activity against Enterococcus faecalis SR1004 clinical isolate assessed as growth inhibition by broth microdilution method
[3] = tested on: Staphylococcus aureus; test: Antibacterial activity against Staphylococcus aureus SR20549 clinical isolate assessed as growth inhibition by broth microdilution method
[4] = tested on: Staphylococcus aureus; test: Antibacterial activity against Staphylococcus aureus Smith assessed as growth inhibition by broth microdilution method
[5] = tested on: Streptococcus pneumoniae; test: Antibacterial activity against Streptococcus pneumoniae SR26207 clinical isolate assessed as growth inhibition by broth microdilution method
[6] = tested on: Haemophilus influenzae; test: Antibacterial activity against Haemophilus influenzae SR27914 clinical isolate assessed as growth inhibition by broth microdilution method
[7] = tested on: Enterococcus faecium; test: Antibacterial activity against Enterococcus faecium SR7940 clinical isolate assessed as growth inhibition by broth microdilution method
[8] = tested on: Staphylococcus aureus; test: Antibacterial activity against linezolid-resistant Staphylococcus aureus NRS271 assessed as growth inhibition by broth microdilution method
[9] = tested on: Staphylococcus aureus; test: Antibacterial activity against methicillin-resistant Staphylococcus aureus SR3637 infected in JCL/ICR mouse systemic infection model assessed as mortality administered as iv measured over 7 days; conditions: 168 h
Outline: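 Lethal systemic infection model in mice; test agents were given intravenously.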

[10] = tested on: Staphylococcus aureus; test: Antibacterial activity against methicillin-resistant Staphylococcus aureus SR3637 assessed as growth inhibition by broth microdilution method

## NC(=O)N1CCN(c2c(F)cc(N3C[C@H](Cn4ccnn4)OC3=O)cc2F)CCO1
[1]
  MIC: 8 µg/mL
[2]
  MIC: 4 µg/mL
[3]
  MIC: 1 µg/mL
[4]
  MIC: 2 µg/mL
[5]
  MIC: 1 µg/mL
[6]
  MIC: 16 µg/mL
[7]
  MIC: 4 µg/mL
[8]
  MIC: 32 µg/mL

## COC(=S)NC[C@H]1CN(c2cc(F)c(N3CCNN(C(C)=O)CC3)c(F)c2)C(=O)O1
[1]
  MIC: 2 µg/mL
[2]
  MIC: 1 µg/mL
[3]
  MIC: 0.5 µg/mL
[4]
  MIC: 1 µg/mL
[5]
  MIC: 0.125 µg/mL
[6]
  MIC: 32 µg/mL
[7]
  MIC: 0.5 µg/mL
[8]
  MIC: 4 µg/mL

## CNC(=O)N1CCN(c2c(F)cc(N3C[C@H](CNC(=S)OC)OC3=O)cc2F)CCN1
[1]
  MIC: 1 µg/mL
[2]
  MIC: 0.25 µg/mL
[3]
  MIC: 0.25 µg/mL
[9]
  ED50: 3.17 mg/kg
[4]
  MIC: 0.25 µg/mL
[5]
  MIC: ≤ 0.063 µg/mL
[10]
  MIC: 0.25 µg/mL
[6]
  MIC: 8 µg/mL
[7]
  MIC: 0.25 µg/mL
[8]
  MIC: 2 µg/mL

## Nc1cnc2c(c1)c(=O)n1n2CCN(c2c(F)cc(N3C[C@H](Cn4ccnn4)OC3=O)cc2F)CC1
[1]
  MIC: 16 µg/mL
[2]
  MIC: 2 µg/mL
[3]
  MIC: 1 µg/mL
[4]
  MIC: 1 µg/mL
[5]
  MIC: 0.25 µg/mL
[6]
  MIC: 32 µg/mL
[7]
  MIC: 2 µg/mL
[8]
  MIC: 16 µg/mL

## CNC(=O)N1CCN(c2c(F)cc(N3C[C@H](Cn4ccnn4)OC3=O)cc2F)CCO1
[1]
  MIC: 16 µg/mL
[2]
  MIC: 4 µg/mL
[3]
  MIC: 2 µg/mL
[4]
  MIC: 8 µg/mL
[5]
  MIC: 1 µg/mL
[6]
  MIC: 32 µg/mL
[7]
  MIC: 2 µg/mL
[8]
  MIC: 32 µg/mL

## O=C(CO)N1CCN(c2ccc(-c3ccc(N4C[C@H](Cn5ccnn5)OC4=O)cc3F)cn2)CCO1
[1]
  MIC: 8 µg/mL
[2]
  MIC: 2 µg/mL
[3]
  MIC: 1 µg/mL
[4]
  MIC: 2 µg/mL
[5]
  MIC: 0.25 µg/mL
[6]
  MIC: 32 µg/mL
[7]
  MIC: 1 µg/mL
[8]
  MIC: 8 µg/mL

## CONC(=O)N1CCN(c2c(F)cc(N3C[C@H](CNC(=S)OC)OC3=O)cc2F)CCN1
[1]
  MIC: 2 µg/mL
[2]
  MIC: 0.5 µg/mL
[3]
  MIC: 0.5 µg/mL
[9]
  ED50: 3.05 mg/kg
[4]
  MIC: 0.5 µg/mL
[5]
  MIC: 0.25 µg/mL
[10]
  MIC: 0.5 µg/mL
[6]
  MIC: 16 µg/mL
[7]
  MIC: 0.25 µg/mL
[8]
  MIC: 4 µg/mL

## CC(=O)NC[C@H]1CN(c2ccc(-c3ccc(N4CCON(C(=O)CO)CC4)nc3)c(F)c2)C(=O)O1
[1]
  MIC: 16 µg/mL
[2]
  MIC: 1 µg/mL
[3]
  MIC: 1 µg/mL
[4]
  MIC: 2 µg/mL
[5]
  MIC: 0.125 µg/mL
[6]
  MIC: 16 µg/mL
[7]
  MIC: 1 µg/mL
[8]
  MIC: 8 µg/mL

## CC(=O)NC[C@H]1CN(c2cc(F)c(N3CCn4c(=O)c5cc(Cl)cnc5n4CC3)c(F)c2)C(=O)O1
[1]
  MIC: 4 µg/mL
[2]
  MIC: 2 µg/mL
[3]
  MIC: 1 µg/mL
[4]
  MIC: 1 µg/mL
[5]
  MIC: 0.25 µg/mL
[6]
  MIC: 64 µg/mL
[7]
  MIC: 1 µg/mL
[8]
  MIC: 8 µg/mL

## O=C(NO)N1CCN(c2c(F)cc(N3C[C@H](Cn4ccnn4)OC3=O)cc2F)CCO1
[1]
  MIC: 8 µg/mL
[2]
  MIC: 4 µg/mL
[3]
  MIC: 2 µg/mL
[4]
  MIC: 2 µg/mL
[5]
  MIC: 0.5 µg/mL
[6]
  MIC: 16 µg/mL
[7]
  MIC: 4 µg/mL
[8]
  MIC: 64 µg/mL

## O=C(C(F)F)N1CCN(c2c(F)cc(N3C[C@H](CNc4ccon4)OC3=O)cc2F)CCN1
[1]
  MIC: 4 µg/mL
[2]
  MIC: 0.5 µg/mL
[3]
  MIC: 0.5 µg/mL
[4]
  MIC: 1 µg/mL
[5]
  MIC: 0.125 µg/mL
[6]
  MIC: 16 µg/mL
[7]
  MIC: 0.5 µg/mL
[8]
  MIC: 8 µg/mL

## CNC(=O)N1CCN(c2c(F)cc(N3C[C@H](CNC(=S)OC)OC3=O)cc2F)CCO1
[1]
  MIC: 2 µg/mL
[2]
  MIC: 1 µg/mL
[3]
  MIC: 0.5 µg/mL
[4]
  MIC: 0.5 µg/mL
[5]
  MIC: 0.125 µg/mL
[6]
  MIC: 32 µg/mL
[7]
  MIC: 0.5 µg/mL
[8]
  MIC: 4 µg/mL

## O=C1O[C@@H](Cn2ccnn2)CN1c1ccc(N2CCn3c(=O)c4cccnc4n3CC2)c(F)c1
[1]
  MIC: 32 µg/mL
[2]
  MIC: 4 µg/mL
[3]
  MIC: 2 µg/mL
[4]
  MIC: 4 µg/mL
[5]
  MIC: 1 µg/mL
[6]
  MIC: 32 µg/mL
[7]
  MIC: 4 µg/mL
[8]
  MIC: 64 µg/mL

## COC(=S)NC[C@H]1CN(c2cc(F)c(N3CCn4c(=O)c5cccnc5n4CC3)c(F)c2)C(=O)O1
[1]
  MIC: 1 µg/mL
[2]
  MIC: 0.5 µg/mL
[3]
  MIC: 0.25 µg/mL
[9]
  ED50: 9.83 mg/kg
[4]
  MIC: 0.25 µg/mL
[5]
  MIC: 0.125 µg/mL
[10]
  MIC: 0.25 µg/mL
[6]
  MIC: > 64 µg/mL
[7]
  MIC: 0.25 µg/mL
[8]
  MIC: 2 µg/mL

## CC(=O)NC[C@H]1CN(c2ccc(N3CCn4c(=O)c5cccnc5n4CC3)c(F)c2)C(=O)O1
[1]
  MIC: 16 µg/mL
[2]
  MIC: 2 µg/mL
[3]
  MIC: 2 µg/mL
[4]
  MIC: 1 µg/mL
[5]
  MIC: 0.5 µg/mL
[6]
  MIC: 32 µg/mL
[7]
  MIC: 2 µg/mL
[8]
  MIC: 16 µg/mL
